Source: ChEMBL document CHEMBL1154356, “1-Peptidyl-2-arachidonoyl-3-stearoyl-sn-glyceride: an immunologically active lipopeptide from goat serum (Capra hircus) is an endogenous damage-associated molecular pattern” (J Nat Prod, 2009)
The source made the active and inactive calls. The rule behind the calls is not given here. Where a SMILES comes first, the peptide text is derived from it. The star is where a group is joined. X1 = CCCCC/C=C\C/C=C\C/C=C\C/C=C\CCCC(=O)O[C@@H](COC(=O)CCCCCCCCCCCCCCCCC)CO*

What was measured:
Fibroblast [1] = experiment: Induction of IL1-beta expression in human fibroblasts at 12.5 ng/ml after 24 hrs by SYBR Green PCR relative to untreated control; type: functional, cell-based
Fibroblast [2] = experiment: Induction of IL6 expression in human fibroblasts at 12.5 ng/ml after 24 hrs by SYBR Green PCR relative to untreated control; type: functional, cell-based
[3] = Toxicity in human fibroblasts assessed as decrease in IL8 mRNA expression after 24 hrs by SYBR Green PCR relative to untreated control; type: cell-based; conditions: fibroblast
Method in brief: (§1)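 Normal primary human fibroblasts were grown in DMEM with 10% FBS and 1× penicillin/streptomycin at 37 °C and 5% CO2. Cells were treated for 24 h with synthetic compound or with purified natural material diluted 1:100. Total RNA was extracted, and 2.0 µg was reverse-transcribed for transcript quantitation. Expression was normalised to β-actin.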

Fibroblast [4] = experiment: Immunomodulatory effect in human fibroblasts assessed as induction of MCP1 mRNA expression at 3 ng/ml after 24 hrs by SYBR Green PCR relative to beta-actin control; type: functional; method in brief: as §1
Fibroblast [5] = experiment: Immunomodulatory effect in human fibroblasts assessed as induction of MCP1 mRNA expression at 1:100 dilution after 24 hrs by SYBR Green PCR relative to beta-actin control; type: functional; method in brief: as §1
Fibroblast [6] = experiment: Immunomodulatory effect in human fibroblasts assessed as induction of MIP-1alpha mRNA expression at 1:100 dilution after 24 hrs by SYBR Green PCR relative to beta-actin control; type: functional; method in brief: as §1
Fibroblast [7] = experiment: Induction of IL8 expression in human fibroblasts at 12.5 ng/ml after 24 hrs by SYBR Green PCR relative to untreated control; type: functional, cell-based
Fibroblast [8] = experiment: Induction of IL18 expression in human fibroblasts at 12.5 ng/ml after 24 hrs by SYBR Green PCR relative to untreated control; type: functional
Fibroblast [9] = experiment: Induction of IL8 secretion in human fibroblasts after 24 hrs by ELISA relative to untreated control; type: functional
Method in brief: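 Primary human fibroblasts were cultured in complete DMEM with synthetic compound across a dose range that included 0.3–3 ng/mL, for 24 h. Supernatants were stored at -80 °C. IL-8 was measured by sandwich ELISA: plates coated with anti-human IL-8 overnight at 4 °C, blocked 60 min at room temperature, sample 2 h, detection antibody 30 min, avidin-HRP 30 min, then TMB substrate.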

Fibroblast [10] = experiment: Induction of IL33 expression in human fibroblasts at 12.5 ng/ml after 24 hrs by SYBR Green PCR relative to untreated control; type: functional, cell-based
Fibroblast [11] = experiment: Immunomodulatory effect in human fibroblasts assessed as induction of IL6 mRNA expression at 5 ng/ml after 24 hrs by SYBR Green PCR relative to beta-actin control; type: functional; method in brief: as §1
Fibroblast [12] = experiment: Immunomodulatory effect in human fibroblasts assessed as induction of IL6 mRNA expression at 1:100 dilution after 24 hrs by SYBR Green PCR relative to beta-actin control; type: functional; method in brief: as §1
Fibroblast [13] = experiment: Immunomodulatory effect in human fibroblasts assessed as induction of IL8 mRNA expression at 3 ng/ml after 24 hrs by SYBR Green PCR relative to untreated control; type: functional; method in brief: as §1
Fibroblast [14] = experiment: Immunomodulatory effect in human fibroblasts assessed as induction of MIP-1alpha mRNA expression at 3 ng/ml after 24 hrs by SYBR Green PCR relative to beta-actin control; type: functional; method in brief: as §1

## CCCCC/C=C\C/C=C\C/C=C\C/C=C\CCCC(=O)O[C@@H](COC(=O)CCCCCCCCCCCCCCCCC)COC(=O)[C@@H](NC(=O)CNC(=O)[C@@H](NC(=O)[C@H](CS)NC(=O)[C@H](CC(=O)O)NC(=O)[C@H](CCCCN)NC(=O)[C@H](CCC(N)=O)NC(=O)[C@H](CCC(=O)O)NC(=O)[C@H](CCCCN)NC(=O)[C@H](CO)NC(=O)[C@@H](NC(=O)[C@H](Cc1ccc(O)cc1)NC(=O)CNC(=O)[C@H](CCCCN)NC(=O)[C@H](CC(=O)O)NC(=O)[C@H](Cc1ccc(O)cc1)NC(=O)[C@H](CC(C)C)NC(=O)[C@H](C)NC(C)=O)[C@@H](C)O)C(C)C)[C@@H](C)CC (Ac-ALYDKGYTSKEQKDCVGI-X1)
Fibroblast [1]
  Activity: inactive
Fibroblast [2]
  Activity: inactive
[3]
  Activity: Dose-dependent effect
Fibroblast [4]
  fold change (FC): 3
Fibroblast [5]
  fold change (FC): 3
Fibroblast [6]
  Activity: 15%
Fibroblast [7]
  Activity: inactive
Fibroblast [8]
  Activity: 20%
Fibroblast [9]
  Activity: Dose-dependent effect
  EC99: 0.003 µg/mL
Fibroblast [10]
  Activity: Active
Fibroblast [11]
  Activity: 20%
Fibroblast [12]
  Activity: 40%
Fibroblast [13]
  fold change (FC): 5
Fibroblast [14]
  Activity: 15%
